Values after ≈ are worked out from the molar mass of the structure shown. Active and inactive are the calls of the source. The calls are words filed in the database; no cut-off is given here.
How the values were obtained:
Pyricularia grisea = experiment: Antifungal activity against Pyricularia grisea assessed as inhibition of germ-tube development by microdilution method; assay type: functional, organism-based
Method in brief: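 Pyricularia grisea isolate from infected rice leaves (Thailand), tested in 4% malt extract broth by microdilution. Stock in acetone/malt extract emulsified with 0.2% Tween 80, diluted 2-fold; final range 200–0.78 μg/mL. Inoculum 10⁴ CFU conidia per well. Incubated 16 h at room temperature, stopped with lactophenol blue. Germ-tube size measured by pixel counts of 10 conidia per well. EC50/EC90 by probit; MIC is the first concentration giving total inhibition.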

Cladosporium herbarum = experiment: Antifungal activity against Cladosporium herbarum assessed as inhibition zone in mycelial layer assessed per spot by TLC bioautography assay; assay type: functional
Method in brief: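 TLC bioautography with Cladosporium herbarum strain VIAM-MA1511 as the mycelial layer. Compounds were applied as a dilution series from 100 to 25 μg/spot, and plates were held 3 days. The MIC was the first amount in the series that gave a homogeneous inhibition zone in the mycelial layer.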

With `CO/N=C(/C(=O)OC)c1ccccc1COc1ccccc1C` [KRESOXIM-METHYL] the EC50 (Pyricularia grisea) was 0.003 µg/mL (≈ 0.00957 µM) and the MIC (Pyricularia grisea) was > 200 µg/mL.

`CCCC(Br)(Br)c1cc2ccccc2c(=O)o1` was tested, and the EC50 (Pyricularia grisea) was 22 µg/mL (≈ 61.1 µM), the MIC (Pyricularia grisea) was > 200 µg/mL and the MIC (Cladosporium herbarum) was 50 µg.

`CC(C)CC(=O)OCC#CCc1cc2ccccc2c(=O)o1` [CAPILLARIN ISOVALERATE] gave an EC50 (Pyricularia grisea) of 5 µg/mL (≈ 16.8 µM), an EC90 (Pyricularia grisea) of 13 µg/mL (≈ 43.6 µM) and an MIC (Pyricularia grisea) of 25 µg/mL (≈ 83.8 µM). The Activity (Cladosporium herbarum) was “inactive”.

For `CC[C@H](Cc1cc2ccccc2c(=O)o1)OC`, the Activity (Pyricularia grisea) was “inactive” and the MIC (Cladosporium herbarum) was >100 µg.

With `COc1cc(O)c2c(c1)C[C@@H](C)OC2=O` the EC50 (Pyricularia grisea) was 47 µg/mL (≈ 226 µM), the EC90 (Pyricularia grisea) was 106 µg/mL (≈ 509 µM) and the MIC (Pyricularia grisea) was 200 µg/mL (≈ 961 µM). It also gave an MIC (Cladosporium herbarum) of 25 µg.

With `C[C@@H](O)/C=C/c1cc2ccccc2c(=O)o1` the EC50 (Pyricularia grisea) was 140 µg/mL (≈ 647 µM), the EC90 (Pyricularia grisea) was 292 µg/mL (≈ 1350 µM) and the MIC (Pyricularia grisea) was > 200 µg/mL. The MIC (Cladosporium herbarum) was 100 µg.

In the case of `CCCCNC(=O)n1c(NC(=O)OC)nc2ccccc21` [BENOMYL], the EC50 (Pyricularia grisea) is reported as 0.06 µg/mL (≈ 0.207 µM), the MIC (Pyricularia grisea) is reported as 200 µg/mL (≈ 689 µM) and the MIC (Cladosporium herbarum) is reported as <25 µg.

`CC#CCc1cc2ccccc2c(=O)o1` [CAPILLARIN] showed an EC50 (Pyricularia grisea) of 37 µg/mL (≈ 187 µM), an EC90 (Pyricularia grisea) of 92 µg/mL (≈ 464 µM) and an MIC (Pyricularia grisea) of 100 µg/mL (≈ 504 µM). For the same compound, the Activity (Cladosporium herbarum) was “inactive”.

With `C=C/C=C/c1cc2ccccc2c(=O)o1` the EC50 (Pyricularia grisea) was 14 µg/mL (≈ 70.6 µM), the EC90 (Pyricularia grisea) was 45 µg/mL (≈ 227 µM) and the MIC (Pyricularia grisea) was 50 µg/mL (≈ 252 µM). It also gave an MIC (Cladosporium herbarum) of 25 µg.

Compound `CC/C=C/c1cc2c(O)cccc2c(=O)o1` [ARTEMIDINOL] has an EC50 (Pyricularia grisea) of 12 µg/mL (≈ 55.5 µM), an EC90 (Pyricularia grisea) of 32 µg/mL (≈ 148 µM) and an MIC (Pyricularia grisea) of 50 µg/mL (≈ 231 µM). For the same compound, the MIC (Cladosporium herbarum) was >100 µg.

For `CC(O)C#Cc1cc2ccccc2c(=O)o1` (centres undefined), the EC50 (Pyricularia grisea) was 0.9 µg/mL (≈ 4.2 µM), the MIC (Pyricularia grisea) was 50 µg/mL (≈ 233 µM) and the MIC (Cladosporium herbarum) was 100 µg.

Work on `CC(=O)/C=C/c1cc2ccccc2c(=O)o1` yielded an EC50 (Pyricularia grisea) of 5 µg/mL (≈ 23.3 µM), an EC90 (Pyricularia grisea) of 21 µg/mL (≈ 98 µM) and an MIC (Pyricularia grisea) of 25 µg/mL (≈ 117 µM). The MIC (Cladosporium herbarum) was <25 µg.

With `CC[C@H](O)Cc1cc2ccccc2c(=O)o1` the EC50 (Pyricularia grisea) was 25 µg/mL (≈ 115 µM), the MIC (Pyricularia grisea) was > 200 µg/mL and the MIC (Cladosporium herbarum) was 100 µg.

In the case of `CC[C@H](O)[C@H](O)c1cc2ccccc2c(=O)o1` (relative stereo), the Activity (Pyricularia grisea) is reported as “inactive”.

`CC(=O)OC(C)/C=C/c1cc2ccccc2c(=O)o1` (centres undefined) gave an EC50 (Pyricularia grisea) of 8 µg/mL (≈ 31 µM), an EC90 (Pyricularia grisea) of 30 µg/mL (≈ 116 µM) and an MIC (Pyricularia grisea) of 50 µg/mL (≈ 194 µM). The MIC (Cladosporium herbarum) was 50 µg.

Work on `CC/C=C(\Br)c1cc2ccccc2c(=O)o1` yielded an EC50 (Pyricularia grisea) of 2 µg/mL (≈ 7.17 µM), an EC90 (Pyricularia grisea) of 9 µg/mL (≈ 32.2 µM) and an MIC (Pyricularia grisea) of 12 µg/mL (≈ 43 µM). The MIC (Cladosporium herbarum) was <25 µg.

Compound `CC/C=C/c1cc2cccc(O)c2c(=O)o1` has an EC50 (Pyricularia grisea) of 4 µg/mL (≈ 18.5 µM), an EC90 (Pyricularia grisea) of 19 µg/mL (≈ 87.9 µM) and an MIC (Pyricularia grisea) of 25 µg/mL (≈ 116 µM). For the same compound, the MIC (Cladosporium herbarum) was >100 µg.

With `CC/C=C/c1cc2ccccc2c(=O)o1` the EC50 (Pyricularia grisea) was 11 µg/mL (≈ 54.9 µM), the EC90 (Pyricularia grisea) was 19 µg/mL (≈ 94.9 µM) and the MIC (Pyricularia grisea) was 25 µg/mL (≈ 125 µM). For the same compound, the MIC (Cladosporium herbarum) was 100 µg.

`COC1=CC(=O)C[C@@H](C)[C@]12Oc1c(Cl)c(OC)cc(OC)c1C2=O` [GRISEOFULVIN] was tested, and the EC50 (Pyricularia grisea) was 4 µg/mL (≈ 11.3 µM) and the MIC (Pyricularia grisea) was > 200 µg/mL.

With `O=c1occc2ccccc12` [ISOCOUMARIN] the EC50 (Pyricularia grisea) was 83 µg/mL (≈ 568 µM) and the MIC (Pyricularia grisea) was > 200 µg/mL.

Compound `CCC(Br)C(Br)c1cc2ccccc2c(=O)o1` (centres undefined) has an MIC (Cladosporium herbarum) of 100 µg.

`CN(CC[C@H](N)CC(=O)N[C@H]1C=C[C@H](n2ccc(N)nc2=O)O[C@@H]1C(=O)O)C(=N)N` [BLASTICIDIN_S] was tested, and the EC50 (Pyricularia grisea) was 13 µg/mL (≈ 30.8 µM) and the MIC (Pyricularia grisea) was > 200 µg/mL.

With `CC[C@@H]1O[C@H]1c1cc2ccccc2c(=O)o1` the EC50 (Pyricularia grisea) was 93 µg/mL (≈ 430 µM), the MIC (Pyricularia grisea) was > 200 µg/mL and the MIC (Cladosporium herbarum) was 25 µg.

`CCCCc1cc2ccccc2c(=O)o1` [DIHYDROARTEMIDIN] gave an EC50 (Pyricularia grisea) of 10 µg/mL (≈ 49.4 µM), an EC90 (Pyricularia grisea) of 40 µg/mL (≈ 198 µM) and an MIC (Pyricularia grisea) of 50 µg/mL (≈ 247 µM). For the same compound, the MIC (Cladosporium herbarum) was 100 µg.

For `CCCC(O)c1cc2ccccc2c(=O)o1` (centres undefined), the EC50 (Pyricularia grisea) was 37 µg/mL (≈ 170 µM), the EC90 (Pyricularia grisea) was 83 µg/mL (≈ 380 µM) and the MIC (Pyricularia grisea) was 100 µg/mL (≈ 458 µM). The MIC (Cladosporium herbarum) was 100 µg.

`CCCC(Br)c1cc2ccccc2c(=O)o1` (centres undefined) was tested, and the EC50 (Pyricularia grisea) was 35 µg/mL (≈ 124 µM), the EC90 (Pyricularia grisea) was 96 µg/mL (≈ 341 µM) and the MIC (Pyricularia grisea) was 100 µg/mL (≈ 356 µM). For the same compound, the MIC (Cladosporium herbarum) was 25 µg.

`CC[C@@H](O)[C@H](O)c1cc2ccccc2c(=O)o1` (relative stereo) was tested, and the Activity (Pyricularia grisea) was “inactive”.

`CC[C@H]1O[C@@H]1c1cc2ccccc2c(=O)o1` (racemic) was tested, and the Activity (Pyricularia grisea) was “inactive” and the MIC (Cladosporium herbarum) was 50 µg.

`CCC#Cc1cc2ccccc2c(=O)o1` [CORFIN] gave an EC50 (Pyricularia grisea) of 3 µg/mL (≈ 15.1 µM), an EC90 (Pyricularia grisea) of 99 µg/mL (≈ 499 µM) and an MIC (Pyricularia grisea) of 100 µg/mL (≈ 504 µM). For the same compound, the MIC (Cladosporium herbarum) was >100 µg.

`CC#CCc1cc2cccc(O)c2c(=O)o1` gave an EC50 (Pyricularia grisea) of 2 µg/mL (≈ 9.34 µM), an EC90 (Pyricularia grisea) of 102 µg/mL (≈ 476 µM) and an MIC (Pyricularia grisea) of 100 µg/mL (≈ 467 µM). For the same compound, the Activity (Cladosporium herbarum) was “inactive”.

Source: ChEMBL document CHEMBL1146454, “Antifungal 3-butylisocoumarins from Asteraceae-Anthemideae” (J Nat Prod, 2004)
